Assay outcomes deposited in PubChem BioAssay by several laboratories.
Lmaj promast: reduces viability of Leishmania major promastigotes; resazurin fluorescence viability; inhibition, % at 10 µM; 9% of 200,000 active; AID 1063; in the data active means inhibition above about 50%;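 further: promastigotes grown with compound for 44 hours at 28 °C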
ABCG2 block: inhibitors of human ABCG2 transporter, ABCB1 counter-screen; Q9UNQ0; IgMXP3 cells, JC-1 efflux, flow cytometry; inhibition, % at 6.6 µM; 0.1% of 190,000 active;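 active means inhibition above 80%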;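 further: 0% = DMSO and 100% = nicardipine control wells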
Target sequence (Q9UNQ0 whole entry, looked up): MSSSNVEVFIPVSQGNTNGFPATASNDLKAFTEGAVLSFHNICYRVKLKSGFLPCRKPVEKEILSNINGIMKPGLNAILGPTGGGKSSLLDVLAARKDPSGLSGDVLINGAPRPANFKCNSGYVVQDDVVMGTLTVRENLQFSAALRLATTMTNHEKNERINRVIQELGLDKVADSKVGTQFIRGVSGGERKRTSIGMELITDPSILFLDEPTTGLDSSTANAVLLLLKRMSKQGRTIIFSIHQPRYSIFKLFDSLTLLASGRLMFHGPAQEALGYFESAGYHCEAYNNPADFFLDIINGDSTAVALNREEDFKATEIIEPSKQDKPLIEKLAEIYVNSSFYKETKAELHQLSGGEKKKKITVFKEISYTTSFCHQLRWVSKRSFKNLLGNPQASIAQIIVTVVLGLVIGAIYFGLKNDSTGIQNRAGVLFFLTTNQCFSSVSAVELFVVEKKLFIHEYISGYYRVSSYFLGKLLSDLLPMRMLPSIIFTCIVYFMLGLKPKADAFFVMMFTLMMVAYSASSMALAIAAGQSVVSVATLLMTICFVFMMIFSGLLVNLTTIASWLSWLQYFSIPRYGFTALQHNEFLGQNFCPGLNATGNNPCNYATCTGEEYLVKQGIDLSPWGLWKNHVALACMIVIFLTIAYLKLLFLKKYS
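Read-out basis: Efflux inhibition in percent versus controls | Test system: ABCG2 IgMXP3 and barcoded ABCB1 CCRF-Adr cell mix | Quantity: 3 million cells/mL in well | Schedule: 10 min at 25 °C | Control set: Nicardipine as high control, DMSO as low control | Reagent: JC-1 as fluorescent efflux pump substrate | Signal: Flow cytometry of retained JC-1 fluorescence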
RAM inhibit: inhibitors of the yeast RAM network; S. cerevisiae dse1pr::URA3 reporter, 5-FOA growth OD615, 2 d; analog-sensitive cbk1-as2 kinase mutant strain; inhibition, % at 50 µM; 1.8% of 190,000 active;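 active means inhibition above a set limit, 3 SD over mean compound inhibition, cut at about 8.4% in these data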;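 further: 0% = DMSO-only wells with no growth and 100% = 10 µM 1-NA-PP1 full growth; inhibition rescues growth on 5-FOA so higher OD means more RAM inhibition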
WT yeast gro inh: growth inhibition of WT yeast, mitochondrial fusion screen | inhibition, % at 10 µM | mitochondrial fusion phenotypic screen, WT strain | AID 1362 | 2.1% of 190,000 active; in the data active means inhibition above about 58%; tested in S. cerevisiae
ABCB1 block: inhibitors of human ABCB1 transporter, ABCG2 counter-screen; P08183; CCRF-Adr cells, JC-1 efflux, flow cytometry; inhibition, % at 6.6 µM; 0.067% of 190,000 active; AID 1326; in the data active means inhibition above about 40%;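 further: 0% = vehicle and 100% = reference inhibitor; higher value means more JC-1 retained so stronger ABCB1 efflux block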
The depositor's hits bear a star; . = not tested or not shown. Compounds with a hit are over-represented: about 12% of the library has one in this group of screens.

SMILES	Lmaj promast	ABCG2 block	RAM inhibit	WT yeast gro inh	ABCB1 block
COc1cc(CN2CCNC(=O)C2CC(=O)N(C)Cc2cccnc2)cc(OC)c1 (centres undefined)	-8	0	1	2	0
COC(=O)C1=C(C)N(CC2CCCO2)C(=O)/C1=C\c1ccc(O)cc1 (centres undefined)	22	3	3	-11	1
Cc1ccc(-c2nc(-c3ccc(Cl)cc3)sc2CC(=O)O)c(C)c1	-5	5	9.6*	-15	0
S=C(Nc1ccccc1Cl)N(Cc1cccnc1)Cc1ccco1	95*	11	0	11	1
CN(C)c1nc(Nc2ccccc2)nc(N(C)C)n1	39	2	2	0	0
COc1ccc(C(=O)CSc2nnc(C(CO)NC(=O)c3ccc(OC)cc3)n2C)cc1 (centres undefined)	5	6	11*	2	0
CCOC(=O)c1ccccc1NS(=O)(=O)c1ccc(OCC)cc1	0	2	6	45	0
O=C(CSc1n[nH]c(=O)n1C1CC1)NCc1ccccc1Cl	-11	1	3	1	0
COc1ccc(C(=O)Nc2ccccc2C(=O)NC(Cc2ccc(O)cc2)C(=O)NNC(=O)c2ccccc2)cc1 (centres undefined)	62*	-4	2	15	0
COc1ccccc1N(C)S(=O)(=O)c1ccc(C(=O)Nc2nc(C)cs2)cc1	99*	1	4	8	0
OC(COc1ccc2ccccc2c1)CN1CCN(c2ccc(F)cc2)CC1 (centres undefined)	-2	-4	2	17	-3
O=C(COC(=O)c1cc(-c2cccs2)nc2ccccc12)NC1CCS(=O)(=O)C1 (centres undefined)	-5	10	1	7	0
COc1ccc([N+](=O)[O-])cc1NC(=O)C1CCCO1 (centres undefined)	-5	14	3	-18	1
O=C(NNC(=O)c1cc(-c2ccc(Cl)cc2Cl)nc2ccccc12)Nc1ccccc1	70*	0	4	-13	0
CCN(CC)c1ccc(NC(=O)CCNC(=O)c2ccco2)cc1	90*	16	2	-14	5
CC(=O)c1ccc(OCc2ccc(C(=O)c3ccccc3)cc2)cc1	0	2	3	23	0
O=C(c1ccc(F)cc1)C1CCN(CCn2c(=S)[nH]c3ccccc3c2=O)CC1	.	6	.	11	.
CCn1nnc(NC(=O)c2ccc([N+](=O)[O-])o2)n1	93*	8	0	-11	-1
CCCN1C(=O)/C(=C\c2ccncc2)SC1=Nc1ccccc1	44	8	-1	26	1
CCOC(=O)c1cc(C)n(CCc2ccccc2)c1C	11	6	1	10	1
COc1ccccc1NS(=O)(=O)c1cc(NC(=O)c2cccs2)ccc1N1CCCCC1	43	-4	4	0	-1
COc1ccc(-c2[nH]ncc2CN2CCC(OCc3cccnc3)CC2)c(F)c1	7	0	1	-6	0
CN(C)S(=O)(=O)c1ccc(N2CCCC2)c(C(=O)NCc2ccc(Cl)cc2)c1	4	1	-1	8	1
Cn1c(-c2ccccc2)cnc1NCc1cc2c(cc1[N+](=O)[O-])OCO2	87*	4	0	-14	0
Clc1ccc(OCCN2CCN(c3ncnc4sccc34)CC2)cc1	-5	7	2	49	1
SMILES	Lmaj promast	ABCG2 block	RAM inhibit	WT yeast gro inh	ABCB1 block
CCN1C(=O)c2cccc3c(S(=O)(=O)NCCCN4CCOCC4)ccc1c23	78*	2	2	-7	1
CC(=O)N/C(=N\OCc1ccccc1Cl)c1nonc1NC(C)=O	40	4	3	-7	0
COC(=O)Nc1sc(C(=O)N(C)C)c(C)c1C(=O)OC	-5	0	1	32	0
O=C(Nc1ccc(F)cc1)NC1CCCCC1	1	0	1	-7	0
COc1ccnc(Oc2ccccc2)c1C(=O)N/C=N/OCc1ccccc1F	17	5	1	24	1
CCCCC(=O)Nc1ccc(C(=O)N(CC)c2ccccc2C)cc1	14	-1	3	5	-1
CC1CC(CN)CC(CO)C1 (centres undefined)	-5	0	1	-5	0
Cc1csc(SCC(=O)c2cc(C)n(Cc3cccs3)c2C)n1	56*	5	8	5	1
COc1ccc([N+](=O)[O-])cc1COc1cc(C)cc2oc(=O)cc(-c3ccccc3)c12	99*	21	2	-4	14
